Jurkat viability: cytotoxicity toward Jurkat T cells, primary screen, cytotoxicity control, cell-based, Jurkat E6.1, 60K MLSMR library; Jurkat E6.1 viability, ATP luminescence, 48 h; inhibition, % at 4 µM; 1.2% of 56,000 active;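 active means inhibition above the mean inhibition of all tested compounds plus 3 SD, cut at about 28% in these data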
SF1 activator: activators of human SF-1, primary screen, cell-based, CHO-K1, Gal4-SF-1 LBD, luciferase luminescence; AID 522, 2006; activation, % at 10 µM; 1.9% of 65,000 active; CHO-K1 Gal4-SF-1 LBD luciferase reporter; % increase over DMSO SF-1-specific signal;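 active means activation above the mean activation of all tested compounds plus 3 SD, cut at about 50% in these data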
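Material: CHO-K1 cells with Gal4–hSF-1 LBD chimera plus Gal4-driven luciferase / Input: 4,000 CHO-K1 cells per well / Incubation: compound exposure 20 h at 37 °C / Signal: luminescence read 15 min after SteadyLite luciferase reagent, after room-temperature equilibration / Read-out: percent activation versus DMSO / Benchmarks: DMSO negative control and −SF1 background wells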
HEK293 NFkB inh: inhibitors of PMA/ionomycin-induced NF-kB reporter, primary screen, antigen receptor NF-kB inhibitor project, cell-based, HEK-293 luciferase reporter, luminescence. AID 465, 2006. HEK-293 NF-kB luciferase reporter. inhibition, % at 3 µM. 0.21% of 62,000 active;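 active means inhibition above the mean of all tested compounds plus 3 SD, cut at about 40% in these data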;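 further: 0% = stimulated DMSO wells and 100% = 10 µM reference inhibitor 5653914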
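Timing: 1 h pretreatment, 16 h stimulation, 37 °C; system: HEK-293 cells with stable firefly luciferase reporter driven by four HIV NF-kB elements; doses: 3 µM once, 0.30% DMSO; measured by: luciferase luminescence; control set: DMSO and 10 µM reference inhibitor; repeats: single test; reagent: PMA plus ionomycin mix as NF-kB-activating stimulus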
RORa activator: activators of orphan receptor RORA, primary screen, cell-based, luminescence; Nuclear receptor ROR-alpha (Homo sapiens), P35398; CHO-K1 Gal4-RORA LBD luciferase reporter; percent increase over mock-subtracted basal signal; activation, % at 10 µM; 1.5% of 65,000 active; AID 560, 2006;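 active means activation above the mean of all tested compounds plus 3 SD, cut at about 49% in these data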;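 further: 0% = DMSO-treated RORA cells and 100% = added signal equal to DMSO minus mock-transfected cells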
Target sequence (P35398 whole entry, looked up, the tested form may be a part): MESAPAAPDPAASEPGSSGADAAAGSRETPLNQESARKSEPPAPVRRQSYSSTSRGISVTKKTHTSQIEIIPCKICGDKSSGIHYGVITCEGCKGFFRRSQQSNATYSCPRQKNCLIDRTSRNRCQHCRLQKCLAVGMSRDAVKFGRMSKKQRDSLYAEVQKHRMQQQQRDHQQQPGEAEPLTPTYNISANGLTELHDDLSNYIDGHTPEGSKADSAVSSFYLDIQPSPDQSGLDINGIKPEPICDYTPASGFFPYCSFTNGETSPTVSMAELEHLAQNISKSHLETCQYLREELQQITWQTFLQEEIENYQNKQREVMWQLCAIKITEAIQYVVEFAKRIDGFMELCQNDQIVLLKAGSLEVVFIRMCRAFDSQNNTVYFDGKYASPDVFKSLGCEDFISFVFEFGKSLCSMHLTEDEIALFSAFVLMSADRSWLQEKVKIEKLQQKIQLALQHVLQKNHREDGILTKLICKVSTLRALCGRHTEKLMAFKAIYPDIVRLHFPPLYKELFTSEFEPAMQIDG
Numbers without * were called inactive; . = no result given. This is a sample that favours compounds with a hit; in the whole collection about 3.9% have one here.

SMILES | Jurkat viability | SF1 activator | HEK293 NFkB inh | RORa activator
O=C(Nc1ccc(S(=O)(=O)N2CCN(Cc3ccccc3)CC2)cc1)c1cnccn1 | 16 | -40 | 26 | -41
COc1ccc2nc(Nc3nc(C)c(C(C)=O)s3)sc2c1 | 9 | 80* | -47 | 15
COc1ccc(S(=O)(=O)NCc2ccc(C(=O)O)cc2)cc1 | . | 3 | 18 | 0
S=C(c1ccc(-c2cccc(Cl)c2)o1)N1CCOCC1 | 0 | 34 | -16 | 61*
Cc1csc2nc(CSc3nc4ccccc4o3)c(Br)n12 | 7 | 61* | -13 | 34
COc1cccc(-c2cc(C(=O)N3CCCCC3C)no2)c1 (stereo unspecified) | 0 | 86* | -42 | 50*
O=C(Nc1nc2ccccc2s1)C1CCCO1 (stereo unspecified) | 0 | 59* | -26 | 43
CC(Oc1ccc(Cl)cc1Cl)C(=O)Nc1ccncc1 (stereo unspecified) | 44* | -15 | 8 | 5
O=C(CNC(=O)c1ccccc1C(=O)O)c1ccccc1 | -6 | 56* | -15 | 29
O=C(Nc1ccc(Cc2ccncc2)cc1)c1ccco1 | -9 | 37 | 9 | 32
Cc1ccc(Nc2nc(=O)c3cccnc3s2)cc1 | 9 | 53* | -16 | 50*
COc1ccc(OC)c(Nc2cc(C)nc3ccccc23)c1 | 19 | 2 | 15 | 6
O=C(O)CC(NC(=O)c1ccccc1NC(=O)c1ccccc1)C(=O)O (stereo unspecified) | 5 | -2 | 10 | -9
Cc1nnc2c3cnn(-c4ccc(Cl)cc4)c3ncn12 | . | 25 | -12 | 65*
Cc1ccc(C(=O)Nc2sc3c(c2C(=O)O)CCCCC3)o1 | 12 | 33 | 16 | 77*
CS(=O)(=O)N(CC(=O)NCCC1=CCCCC1)c1ccc2c(c1)OCO2 | 4 | 11 | 10 | -8
O=C(Nc1ccc(Oc2ccccc2)cc1)C1CCCO1 (stereo unspecified) | -2 | 58* | -8 | 27
O=C(Nc1nccs1)c1ccc(NC(=O)c2ccco2)cc1 | . | 56* | -16 | 53*
CC12CC(NC(=O)N1CCc1ccccc1)c1cc(Cl)ccc1O2 (stereo unspecified) | -1 | -13 | 8 | -40
CSc1ccccc1NS(=O)(=O)c1ccc2c(c1)OCCO2 | 7 | -9 | 22 | 2
CCC(C)OC(=O)c1[nH]c2c(c1C)C(=O)CC(c1ccc(N(C)C)cc1)C2 (stereo unspecified) | 2 | 57* | 9 | 44
Cc1ccccc1NC(=O)CCC(=O)OCCCC(F)(F)C(F)(F)F | -8 | 4 | 12 | 0
Cc1ccc(C)c2[nH]c(=O)c(CN(CCN3CCCC3)C(=O)Nc3cccc(Cl)c3)cc12 | 51* | -4 | 13 | 19
O=C(c1cc(-c2cccs2)on1)N1CCCc2ccccc21 | 0 | 25 | 9 | 6
CC(C)COP(=O)(c1ccc(N(C)C)cc1)C(O)c1ccccn1 (stereo unspecified) | -4 | 27 | -8 | -10
SMILES | Jurkat viability | SF1 activator | HEK293 NFkB inh | RORa activator
Cc1nc2ccc(C(=O)N3CCN(c4ccccn4)CC3)cc2s1 | -3 | 5 | 6 | -5
COc1ccc(OC)c(C2CC(=O)c3c([nH]c(C(=O)OC(C)C)c3C)C2)c1 (stereo unspecified) | 98* | -28 | 34 | -22
CCCc1cc(C(=O)Nc2ccc(C)cc2)no1 | -4 | 29 | 1 | 6
COc1nnc(-c2ccc(N3CCCCC3)c(N)c2)c2ccccc12 | 8 | 20 | -3 | 19
COc1ccccc1Nc1ncc(-c2cccs2)s1 | . | 95* | . | 34
Cc1ccc(C2c3c(-c4ccccc4O)n[nH]c3C(=O)N2Cc2ccncc2)cc1 (stereo unspecified) | 86* | 26 | 12 | 14
Cc1ccc2c(COC(=O)C3=COCCO3)cc(=O)oc2c1 | 2 | 67* | -30 | 38
Cc1c(-c2nc(N)nc(Nc3ccccc3F)n2)oc2ccccc12 | 1 | 73* | -68 | 108*
Cc1ccccc1-c1nc(-c2cccnc2)no1 | -6 | 67* | -6 | 43
Cc1cc(-c2nnc3n2CCCCC3)c(C)n1-c1ccccc1 | 15 | 19 | 0 | 9
O=C(Nc1cccc2nsnc12)c1ccc(F)cc1 | 1 | 5 | 16 | -5
CCOc1ccc(-c2cc(C(=O)O)c3ccccc3n2)c(OCC)c1 | 37* | 11 | 42* | 26
Cc1cc(N2CCN(C/C=C/c3ccccc3)CC2)n2ncnc2n1 | 37* | -7 | 15 | -17
Fc1ccc(CSc2nnc(-c3cccs3)o2)cc1 | 0 | 43 | -17 | 25
Cc1cc(C(=O)NCc2cccs2)c(C)o1 | -5 | 1 | 10 | -23
COC(=O)c1ccc(CSc2ccc3nnc(-c4cccc(F)c4)n3n2)o1 | 4 | -12 | 1 | 8
Nc1c(C(=O)NCCN2CCOCC2)c2nc3ccccc3nc2n1-c1ccc2c(c1)OCO2 | -12 | -7 | 12 | 55*
O=c1cc(NCc2ccco2)c2ccccc2o1 | . | 1 | 13 | -13
COc1cccc(OC)c1C(=O)Nc1ccc2c(c1)OCCO2 | -4 | -2 | 4 | -2
CC(=O)c1cccc(NC(=O)Oc2ccccc2)c1 | 5 | -1 | 15 | 4
O=C(Nc1ccccc1)c1ccc(S(=O)(=O)NCc2ccco2)cc1 | 11 | -16 | 9 | -2
CCOC(=O)c1oc2ccc(CNCCO)c(Cl)c2c1C | 2 | 66* | 9 | 19
Cc1ccc(NC(=O)c2c(-c3c(F)cccc3Cl)noc2C)cc1F | 0 | -28 | 13 | 5
CCn1ncc(C2=NOC(C(=O)NCc3ccc(Cl)cc3)C2)c1C (stereo unspecified) | 92* | 16 | 21 | 7
COc1cccc(C2=CC(c3ccc(OC)c(OC)c3OC)n3nnnc3N2)c1 (stereo unspecified) | 23 | -16 | 4 | 17
SMILES | Jurkat viability | SF1 activator | HEK293 NFkB inh | RORa activator
COc1ccc(N(CC(=O)N2CCCC(C)C2)S(=O)(=O)c2c(C)nn(C)c2C)cc1 (stereo unspecified) | -3 | 8 | -16 | 0
CS(=O)(=O)N(CC(=O)N1CCCC1)c1cccc(Cl)c1 | 0 | 17 | 12 | -18
CCOC(=O)C1=C(C)NC(SCC(=O)Nc2cc(C)on2)=C(C#N)C1c1cccs1 (stereo unspecified) | -7 | 26 | 7 | 10
Cn1c(SCC(=O)c2ccc3c(c2)OCO3)nnc1-c1ccccn1 | -6 | -2 | -8 | -14
CN(C1=NC(=O)C(CC(=O)Nc2ccc(Br)cc2)S1)c1ccc(O)cc1 (stereo unspecified) | 4 | -6 | 14 | -17
CC1CC(C)CN(c2nc3c(c(=O)n(C)c(=O)n3C)n2CCSc2nc3ccccc3o2)C1 (stereo unspecified) | -2 | 0 | 12 | -11
CCOC(=O)c1[nH]c(C)c(C(=O)Nc2ccccc2C)c1C | 79* | 26 | 16 | 81*
